In ChEMBL document CHEMBL4680184, “Simple amphiphilic α-hydrazido acids: Rational design, synthesis, and in vitro bioactivity profile of a novel class of potential antimicrobial compounds” (Eur J Med Chem, 2020):
Values after ≈ are worked out from the molar mass of the structure shown.

Legend:
Enterococcus faecalis [1] = assay: Antibacterial activity against Enterococcus faecalis ATCC 29212 assessed as inhibition of visible growth after 24 hrs by broth microdilution method; type: functional
Summary of the method: (§1)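 Compounds dissolved in sterile water at the highest achievable concentration, then serially diluted in Mueller-Hinton II broth per CLSI broth microdilution. Strains grown 6 h in BHI, diluted in MHII to 1 × 10^6 cfu/mL final. Aerobic incubation 37 °C, 24 h; tetracycline internal control; bacteria-only growth controls. MIC = lowest concentration with no visible growth; triplicate.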

Enterococcus faecium = assay: Antibacterial activity against Enterococcus faecium 135562 (35C) assessed as inhibition of visible growth after 24 hrs by broth microdilution method; type: functional; summary of the method: as §1
Staphylococcus aureus [2] = assay: Antibacterial activity against Staphylococcus aureus ATCC 29213 assessed as inhibition of visible growth after 24 hrs by broth microdilution method; type: functional; summary of the method: as §1
Escherichia coli [3] = assay: Antibacterial activity against Escherichia coli ATCC 25922 assessed as inhibition of visible growth after 24 hrs by broth microdilution method; type: functional; summary of the method: as §1
Pseudomonas aeruginosa = assay: Antibacterial activity against Pseudomonas aeruginosa ATCC 27853 assessed as inhibition of visible growth after 24 hrs by broth microdilution method; type: functional; summary of the method: as §1
[4] = Hemolytic activity against human erythrocytes measured after 1 hr by microplate reader based spectrophotometric analysis; type: ADME, cell-based, Erythrocyte
Summary of the method: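 Heparinized fresh human blood washed three times in PBS pH 7.4 (1000 g, 10 min), resuspended ~20 vol %. Equal volume with 1:2 serial dilutions of compound in PBS, 1 h at 37 °C; PBS and 0.2 vol % Triton X-100 controls. Supernatant diluted 1:60, A350 read. HC50 from three- or four-parameter Hill fit; mean of three replicates.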

[5] = Therapeutic index, ratio of HC50 for human erythrocytes to MIC for Staphylococcus aureus ATCC 29213; type: toxicity; details: read-out: TI
[6] = Therapeutic index, ratio of HC50 for human erythrocytes to MIC for Escherichia coli ATCC 25922; type: toxicity; details: read-out: TI
[7] = Retention time of the compound by RP-HPLC analysis; type: physicochemical
Summary of the method: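 RP-HPLC on C18 column (5 µm, 200 × 4.6 mm), 0.5 mL/min; hydrochlorides at 0.5–1 mg/mL in water:2-propanol 70:30, gradient to 10:90 over 40 min, then 20 min at 10:90. Adjusted retention time = instrumental retention time minus hold-up time.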

Staphylococcus aureus [8] = assay: Antibacterial activity against linezolid-methicillin-resistant Staphylococcus aureus AOUC 0915 assessed as inhibition of visible growth after 24 hrs by broth microdilution method; type: functional
Summary of the method: (§2)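 Broth microdilution per CLSI: strains grown 6 h in BHI broth, diluted in Mueller-Hinton II broth to 1 × 10^6 cfu/mL, mixed 1:1 with serial dilutions of compound in MHII (compounds dissolved in sterile water); aerobic incubation 37 °C, 24 h. MIC = lowest concentration with no visible growth. Tetracycline internal control; triplicate.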

Enterococcus faecalis [9] = assay: Antibacterial activity against Enterococcus faecalis ATCC 29212; type: functional; summary of the method: as §1
Staphylococcus aureus [10] = assay: Antibacterial activity against Staphylococcus aureus ATCC 29213; type: functional; summary of the method: as §2
Escherichia coli [11] = assay: Antibacterial activity against gentamicin-colistin-resistant Escherichia coli 288328 assessed as inhibition of visible growth after 24 hrs by broth microdilution method; type: functional; summary of the method: as §2
Escherichia coli [12] = assay: Antibacterial activity against Escherichia coli ATCC 25922; type: functional; summary of the method: as §2

| Compound | MIC (Enterococcus faecalis [1]) [µg/mL] | MIC (Enterococcus faecium) [µg/mL] | MIC (Staphylococcus aureus [2]) [µg/mL] | MIC (Escherichia coli [3]) [µg/mL] | MIC (Pseudomonas aeruginosa) [µg/mL] | HC50 at 1 h [4] [µg/mL] | selectivity ratio [5] | selectivity ratio [6] | Retention_time [7] [min] | MIC (Staphylococcus aureus [8]) [µg/mL] | MIC (Enterococcus faecalis [9]) [µg/mL] | MIC (Staphylococcus aureus [10]) [µg/mL] | MIC (Escherichia coli [11]) [µg/mL] | MIC (Escherichia coli [12]) [µg/mL] |
| --- | --- | --- | --- | --- | --- | --- | --- | --- | --- | --- | --- | --- | --- | --- |
| CCCCCCCCCCCCCCCCCCNC(=O)CN(NC(C)=O)C(=O)CN.Cl | 32 | 32 | 256 | 512 | 512 | 228 | 0.9 | 0.5 | 28 |  |  |  |  |  |
| CCCCCCCCCCCCCCCCCC(=O)NN(CC(=O)NCCCCCCCC)C(=O)CN.Cl | 512 | 64 | 128 | 512 | 512 | 200 | 1.6 | 0.4 | 32.2 |  |  |  |  |  |
| CCCCCCCCCCCCNC(=O)CN(NC(C)=O)C(=O)CN.Cl | 32 | 32 | 64 | 64 | 64 | 127 | 2 | 2 | 17.5 |  |  |  |  |  |
| CCCCCCCCCCCCCCCCCC(=O)NN(CC(=O)NCCC)C(=O)CN.Cl | 32 | 16 | 64 | 512 | 512 | 234 | 3.7 | 0.5 | 26.5 |  |  |  |  |  |
| CCCCCCCCCCCC(=O)NN(CC(=O)NCCC)C(=O)CN.Cl | 64 | 64 | 64 | 64 | 64 | 167 | 2.6 | 2.6 | 16.6 |  |  |  |  |  |
| CCCCCCCCCCCCCCCCCCNC(=O)CN(NC(=O)OCc1ccccc1)C(=O)CN.Cl | 512 | 256 | 512 | 512 | 512 | 243 | 0.5 | 0.5 | 30.9 |  |  |  |  |  |
| CCCCCCCCCCCCCCCCCC(=O)NN(CC(=O)NCCCCCCCCCCCC)C(=O)CN.Cl | 512 | 256 | 256 | 512 | 512 | 124 | 0.5 | 0.2 | 35.8 |  |  |  |  |  |
| CCCCCCCCCCCCNC(=O)CN(C(=O)CN)N(C)C(=O)OCc1ccccc1 | 8 (≈ 17.3 µM) | 8 (≈ 17.3 µM) | 8 (≈ 17.3 µM) | 64 (≈ 138 µM) | 512 (≈ 1110 µM) |  |  |  | 20.7 |  |  |  |  |  |
| CCCCCCCCCCCCNC(=O)CN(NC(=O)CCCCCCCCCCC)C(=O)CN.Cl | 128 | 128 | > 128 | > 128 | > 128 | 438 | < 3.4 | < 3.4 | 29.1 |  |  |  |  |  |
| CCCCCCCC(=O)NN(CC(=O)NCCC)C(=O)CN.Cl | 1020 | 1020 | 1020 | 1020 | 2050 | 433 | 0.4 | 0.4 | 5.2 |  |  |  |  |  |
| CCCCCCCCCCCCNC(=O)CN(C(=O)CN)N(C)C(=O)C(C)(C)C | 16 (≈ 38.8 µM) | 16 (≈ 38.8 µM) | 16 (≈ 38.8 µM) | 64 (≈ 155 µM) | 512 (≈ 1240 µM) |  |  |  | 18.9 |  |  |  |  |  |
| CCCCCCCCNC(=O)CN(NC(=O)c1ccccc1)C(=O)CN.Cl | 128 | 128 | 128 | 128 | 128 | 368 | 2.9 | 2.9 | 12.3 |  |  |  |  |  |
| CCCCCCCCCCCCCCCCCCNC(=O)CN(NC(=O)CCCCCCCCCCCCCCCCC)C(=O)CN.Cl |  |  |  |  |  |  |  |  | 41.8 |  |  |  |  |  |
| CCCNC(=O)CN(NC(C)=O)C(=O)CN.O=C(O)C(F)(F)F | 2050 | 2050 | 1020 | 2050 | 2050 | 2700 | 2.6 | 1.3 | 0.3 |  |  |  |  |  |
| CCCCCCCCCCCC(=O)NN(CC(=O)NCCCCCCCC)C(=O)CN.Cl | 16 | 8 | 64 | 128 | 128 | 486 | 7.6 | 3.8 | 23.5 |  |  |  |  |  |
| COc1cccc(OC)c1C(=O)N[C@@H]1C(=O)N2[C@@H]1SC(C)(C)[C@@H]2C(=O)O [METHICILLIN] |  |  |  |  |  |  |  |  |  | > 1020 | > 16 | 0.5 (≈ 1.31 µM) |  |  |
| CCCCCCCCNC(=O)CN(C(=O)CN)N(C)C(=O)C(C)(C)C | 512 (≈ 1440 µM) | 512 (≈ 1440 µM) | 512 (≈ 1440 µM) | 256 (≈ 718 µM) | 512 (≈ 1440 µM) |  |  |  | 11.7 |  |  |  |  |  |
| CCCCCCCCCCCCCCCCCCNC(=O)CN(NC(=O)CCCCCCCCCCC)C(=O)CN.Cl | 512 | 512 | 256 | > 512 | 512 | 364 | 1.4 | < 0.7 | 35.9 |  |  |  |  |  |
| CCCCCCCCNC(=O)CN(C(=O)CN)N(C)C(=O)OCc1ccccc1 | 128 (≈ 315 µM) | 128 (≈ 315 µM) | 128 (≈ 315 µM) | 128 (≈ 315 µM) | 256 (≈ 630 µM) |  |  |  | 13.8 |  |  |  |  |  |
| GENTAMICIN |  |  |  |  |  |  |  |  |  |  | 4 | 0.12 | 128 | 0.25 |
| CCCCCCCCCCCCNC(=O)CN(C(=O)CN)N(C)C(C)=O | 32 (≈ 86.4 µM) | 32 (≈ 86.4 µM) | 64 (≈ 173 µM) | 128 (≈ 345 µM) | 256 (≈ 691 µM) |  |  |  | 17.1 |  |  |  |  |  |
| CCCCCCCCCCCCNC(=O)CN(NC(=O)CCCCCCC)C(=O)CN.Cl | 32 | 16 | 64 | 256 | 512 | 367 | 5.7 | 1.4 | 24 |  |  |  |  |  |
| CCCNC(=O)CN(NC(=O)OCc1ccccc1)C(=O)CN.Cl | 1020 | 512 | 512 | 512 | 512 | 775 | 1.5 | 1.5 | 3.4 |  |  |  |  |  |
| CCCCCCCCCCCCCCCCCCNC(=O)CN(NC(=O)CCCCCCC)C(=O)CN.Cl | > 256 | > 256 | > 256 | > 256 | > 256 | 267 | < 1 | < 1 | 33.1 |  |  |  |  |  |
| CCCCCCCCNC(=O)CN(C(=O)CN)N(C)C(C)=O | 1020 (≈ 3260 µM) | 1020 (≈ 3260 µM) | 2050 (≈ 6510 µM) | 2050 (≈ 6510 µM) | 2050 (≈ 6510 µM) |  |  |  | 9.1 |  |  |  |  |  |
| CCCCCCCCNC(=O)CN(NC(=O)C(C)(C)C)C(=O)CN.Cl | 256 | 256 | 512 | 256 | 512 | 775 | 1.5 | 3 | 11.7 |  |  |  |  |  |
| CCCCCCCCNC(=O)CN(NC(=O)OCc1ccccc1)C(=O)CN.Cl | 128 | 64 | 64 | 64 | 128 | 189 | 3 | 3 | 14.3 |  |  |  |  |  |
| CCCCCCCCNC(=O)CN(NC(C)=O)C(=O)CN.Cl | 256 | 128 | 128 | 256 | 256 | 223 | 1.7 | 0.9 | 9.3 |  |  |  |  |  |
| CCCCCCCCCCCCNC(=O)CN(NC(=O)OCc1ccccc1)C(=O)CN.Cl | 16 | 8 | 8 | 32 | 128 | 86 | 11 | 2.7 | 21.2 |  |  |  |  |  |
